ChEMBL document CHEMBL1833904, “Antiplasmodial and antiproliferative pseudoguaianolides of Athroisma proteiforme from the Madagascar Dry Forest” (J Nat Prod, 2011)

Experiments:
[1] = tested on: A2780; experiment: Antiproliferative activity against human A2780 cells; format: cell-based
[2] = tested on: Plasmodium falciparum; experiment: Antiplasmodial activity against chloroquine-resistant Plasmodium falciparum Dd2 after 72 hrs by SYBR green 1 dye based fluorometric method; format: functional, organism-based; details: Dd2, 72 h
Outline: (§1)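 Sorbitol-synchronised ring-stage cultures (>95% rings), final 1% hematocrit and 0.5% parasitemia, added to prewarmed wells holding sample diluted in complete medium from DMSO stock. Incubated 72 h at 37 °C under 90% N, 5% O2, 5% CO2. SYBR Green I added, 1 h at 37 °C, fluorescence ex 490/em 530 nm. Triplicate IC50s averaged (±S.E.M.); chloroquine positive control.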

[3] = tested on: Plasmodium falciparum; experiment: Antiplasmodial activity against chloroquine-sensitive Plasmodium falciparum HB3 after 72 hrs SYBR green 1 dye based by fluorometric method; format: functional, organism-based; details: HB3, 72 h; outline: as §1
[4] = tested on: Plasmodium falciparum; experiment: Resistance factor, ratio of IC50 for chloroquine-resistant Plasmodium falciparum Dd2 to IC50 for chloroquine-sensitive Plasmodium falciparum HB3; format: functional

Compound	IC50 [1] [nM]	IC50 [2] [nM]	IC50 [3] [nM]	Ratio IC50 [4]
C=C1C(=O)O[C@@H]2[C@@H](C)[C@@H]3C=CC(=O)[C@@]3(C)[C@@H](OC(=O)/C(C)=C\C)[C@H]1[C@H]2OC(=O)CC(C)(O)CC (relative stereo)	380			
C=C1C(=O)O[C@H]2C[C@@H](C)[C@@H]3[C@@H](OC(=O)C(C)C)C[C@@H](OC(C)=O)[C@@]3(C)[C@@H](OC(C)=O)[C@H]12 [ATHROLIDE A]	2100	32700	34300	1
CC(=O)O[C@H]1C(=O)[C@@]2(C)[C@H]([C@H](OC(=O)c3ccccc3)[C@]3(O)C[C@H](OC(=O)[C@H](O)[C@@H](NC(=O)c4ccccc4)c4ccccc4)C(C)=C1C3(C)C)[C@]1(OC(C)=O)CO[C@@H]1C[C@@H]2O [PACLITAXEL]	17			
C=C1C(=O)O[C@H]2C[C@@H](C)[C@@H]3[C@@H](OC(=O)C(C)C)C[C@@H](OC(C)=O)[C@@]3(C)[C@H](O)[C@H]12 [ATHROLIDE B]	2500			
C=C1C(=O)O[C@@H]2[C@@H](C)[C@@H]3C=CC(=O)[C@@]3(C)[C@@H](OC(=O)/C=C(\C)CC)[C@H]1[C@H]2OC(=O)CC(C)(O)CC (relative stereo)	1900			
C=C1C(=O)O[C@@H]2[C@@H](C)[C@@H]3C=CC(=O)[C@@]3(C)[C@@H](OC(=O)/C(C)=C\C)[C@H]1[C@H]2OC(=O)CC(C)(C)O (relative stereo)	570			
